Screening results (PubChem BioAssay)
KCNK9 inh – inhibitors of human KCNK9 two-pore domain potassium channel; B-score at 10 µM; 310,000 compounds, 1.2% hits; HEK293 KCNK9, FluxOR thallium flux fluorescence; active compounds read low;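 active means ratio B-score over 3 SD below the library mean, with starting fluorescence within 5 SD of its mean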;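 further: negative B-score means less thallium flux so channel inhibition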
Cl transport mod – modulates chloride dependent transport by human KCC2 | Q9H2X9 | KCC2 cells, thallium flux FluoZin-2 fluorescence | B-score of Tl+ flux slope (higher = more flux/activation; lower = inhibition) at 10 µM | 190,000 compounds, 2.2% hits | AID 1456;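 active means thallium flux slope and its plate-corrected score both differing from the plate sample mean at a set confidence after two filtering rounds, in either direction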;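 further: slope of fluorescence scaled to starting intensity during 10 to 20 s after thallium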
hERG protect – hERG (human) protection from proarrhythmic block; 310,000 compounds, 0.51% hits; Q12809; CHO-hERG, FluxOR thallium flux, dofetilide IC70 present; activation (rescue from dofetilide block), less the hit threshold, % at 10 µM; AID 1511;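 active means activation above the mean of controls blocked by dofetilide plus 5 SD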;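 further: thallium influx through hERG after potassium depolarization seen as dye fluorescence rise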
KCNQ1 block – blocks the human KCNQ1 potassium channel; 310,000 compounds, 1.3% hits; B-score at 10 µM; P51787; CHO-K1 KCNQ1, FluxOR thallium flux fluorescence; active compounds read high;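 active means compounds whose thallium flux B-score, printed positive for inhibition, exceeds three library SD while starting fluorescence stays within three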;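 further: channel opened by potassium depolarization with thallium stimulus after 20 min compound exposure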
Target sequence (P51787 whole entry, looked up): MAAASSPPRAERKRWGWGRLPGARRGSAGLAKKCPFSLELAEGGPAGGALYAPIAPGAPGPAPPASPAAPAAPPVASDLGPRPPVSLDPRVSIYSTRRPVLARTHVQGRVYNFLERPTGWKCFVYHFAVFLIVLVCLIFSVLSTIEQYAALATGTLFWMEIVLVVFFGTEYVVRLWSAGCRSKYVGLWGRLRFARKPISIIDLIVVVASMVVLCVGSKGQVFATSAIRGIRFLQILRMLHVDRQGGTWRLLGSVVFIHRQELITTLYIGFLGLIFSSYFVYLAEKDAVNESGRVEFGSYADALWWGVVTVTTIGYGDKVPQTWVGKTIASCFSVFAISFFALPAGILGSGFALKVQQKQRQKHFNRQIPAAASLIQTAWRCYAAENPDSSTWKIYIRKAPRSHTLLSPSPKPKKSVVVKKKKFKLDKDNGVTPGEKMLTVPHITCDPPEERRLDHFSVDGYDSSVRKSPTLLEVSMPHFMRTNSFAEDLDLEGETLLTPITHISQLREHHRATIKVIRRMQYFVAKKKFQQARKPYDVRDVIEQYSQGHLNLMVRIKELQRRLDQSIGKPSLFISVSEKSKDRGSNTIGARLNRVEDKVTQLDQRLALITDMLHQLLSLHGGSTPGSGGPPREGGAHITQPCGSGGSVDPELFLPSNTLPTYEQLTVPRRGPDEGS
KCNK3 block – human KCNK3 channel inhibition, primary screen. O14649. CHO-KCNK3 thallium flux, FluxOR fluorescence; active compounds read low. B-score at 10 µM. 340,000 compounds, 0.84% hits;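 active means B-score under library mean minus 4 SD, starting fluorescence ratio at most library mean plus 5 SD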;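 further: more negative B-score means stronger inhibition of thallium flux through KCNK3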
KCNQ1 act – potentiators or activators of human KCNQ1 potassium channel; P51787; CHO-K1 KCNQ1, thallium flux FluxOR fluorescence; active compounds read high; 310,000 compounds, 0.35% hits; B-score at 10 µM;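 active means fluorescence ratio B-score, a plate-corrected score, at least three library SD, with initial intensity B-score within 5 SD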
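Medium – assay buffer, equal DMSO in all wells · Material – CHO-K1 cell line with stable KCNQ1 potassium channel expression · Signal – kinetic FluxOR thallium fluorescence, 10-s 1-Hz baseline, 110-s post-stimulus read · Compound – single concentration per compound, DMSO matched to controls · Schedule – 37 °C overnight plating, 90-min dark dye load, 20-min compound pretreatment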
KCC2 sec1 – confirmation of human KCC2 transport modulators | HEK293-KCC2, thallium flux, FluoZin2 fluorescence; active compounds read high | AID 1713 | 3,700 compounds, 15% hits | normalised thallium flux (F/F0 slope) at 10 µM | shares compounds with Cl transport mod;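 active means thallium flux slope above the same plate's solvent-only control mean plus 3 SD; inconclusive means the two replicate wells disagree; inactive means no significant difference from solvent-only control wells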
KCC2 bumet counter – thallium flux persisting under bumetanide in KCC2 cells, counter-screen secondary assay | shares compounds with Cl transport mod | HEK293-KCC2 + bumetanide/ouabain, thallium flux FluoZin2; active compounds read high | normalized thallium flux at 10 µM | 3,700 compounds, 49% hits | AID 1714;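 active means thallium entry rate above the same plate's blocked-transporter control wells by more than 3 SD; inconclusive means the two repeat wells disagree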;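 further: raw slope of fluorescence over initial fluorescence between 10 and 20 s after thallium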
KCC2 sec2 – KCC2 (human) modulation, second secondary assay | normalized thallium flux at 10 µM | shares compounds with Cl transport mod | 3,700 compounds, 23% hits | HEK293-KCC2, thallium flux FluoZin2 fluorescence; actives lie on both sides; F/F0 rise rate, 10–20 s post-thallium;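 active means thallium flux slope more than 3 SD above or below the plate's solvent-only control mean, mostly below; inconclusive means the two repeat wells disagreed; inactive means no significant shift from solvent-only controls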;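 further: raw slope with 0.1% DMSO as baseline and bumetanide as block control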
HEK counter1 – parental HEK flux effect, counter-screen; shares compounds with Cl transport mod; HEK293 parental cells, thallium flux FluoZin2, ouabain; baseline-ratio fluorescence slope, 10–20 s after thallium; thallium flux rate (normalised fluorescence) at 10 µM; 3,700 compounds, 46% hits; AID 1716;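 active means thallium flux rate significantly above the same plate's solvent-only control wells, beyond their mean plus 3 SD; inconclusive means the two replicate wells gave conflicting results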
KCC2 ouabain – modulates human KCC2 on retest with ouabain | shares compounds with Cl transport mod | HEK293-KCC2, thallium flux FluoZin2 fluorescence; bidirectional: low = inhibitor, high = activator | raw Tl+ flux slope (below DMSO = inhibition, above = activation) at 10 µM | AID 1717 | 3,700 compounds, 48% hits;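 active means thallium flux slope beyond 3 SD from same-plate DMSO control mean in most replicates, usually higher, sometimes lower; inconclusive means repeat tests gave conflicting results; inactive means no significant difference from controls in most replicates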;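 further: slope of initial-normalized fluorescence between seconds 10 and 20 after thallium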
HEK293 Tl flux2 – acts in parental HEK cells, second KCC2 counter-screen; shares compounds with Cl transport mod; HEK293 parental, thallium flux FluoZin-2 fluorescence slope; thallium flux slope at 10 µM; 3,700 compounds, 33% hits; AID 1718;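 active means thallium flux slope above the same plate's solvent-control mean plus 3 SD in both duplicate wells; inconclusive means duplicate wells that disagreed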;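 further: run without ouabain in cells lacking the KCC2 cotransporter; slope of fluorescence scaled to its starting value between 10 and 20 s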
Starred values were filed as active, the others as inactive; i = inactive; ? = inconclusive; / = not tested or not shown. Rows were chosen to be rich in hits. Some 4.1% of all compounds tested hit in one or more screens of this group.

SMILES | KCNK9 inh | Cl transport mod | hERG protect | KCNQ1 block | KCNK3 block | KCNQ1 act | KCC2 sec1 | KCC2 bumet counter | KCC2 sec2 | HEK counter1 | KCC2 ouabain | HEK293 Tl flux2
Oc1ccc(-c2n[nH]c(=S)n2Cc2ccco2)cc1 | i | 1.4 | -13 | i | i | i | / | / | / | / | / | /
Cc1cc(=S)[nH]c2ccccc12 | i | 5.8* | 0 | i | i | i | 0.0084 | 0.015* | 0.029 | 0.015* | ? | 0.015*
S=C(Nc1ccccc1)c1nc2ccccc2s1 | i | 9.7* | -10 | i | i | i | 0.0069 | 0.013* | 0.032 | 0.013* | ? | 0.014*
CC(C)CN(C(=O)Cn1c(C(F)(F)F)nc2ccccc21)C1CCS(=O)(=O)C1 (stereo not drawn) | i | / | -7 | i | i | i | / | / | / | / | / | /
COc1ccc(C(=O)NNC(=S)NC(=O)c2ccc(Br)o2)cc1OC | i | 6.3* | -16 | i | i | i | 0.0065 | 0.021* | 0.038* | 0.02* | ? | 0.021*
CCCn1c(=S)[nH]c2ccccc2c1=O | i | 79* | 1 | i | i | i | ? | 0.12* | 0.091* | 0.085* | 0.1* | 0.088*
O=C(Cn1c(-c2ccccc2)noc1=O)N1CCC(Cc2ccccc2)CC1 | i | -5.2* | -16 | i | i | i | 0.0098 | 0.0068 | 0.028* | 0.0037 | 0.015* | 0.012
CC(NC(=O)c1ccccc1NC(=O)c1ccco1)C(=O)O (stereo not drawn) | i | / | -13 | i | i | i | / | / | / | / | / | /
COc1ccc(/C=C2\SC(=N)N(c3nccs3)C2=O)cc1OC | i | 4.6* | 1 | i | i | i | 0.0066 | 0.032* | 0.033 | 0.022* | 0.029* | 0.019*
CC(C)N(C(=O)COC(=O)c1ccc(Cl)nc1)C(C)C | i | 0.062 | -2 | i | i | i | / | / | / | / | / | /
COC(=O)c1ccc(Cl)c(NC(=O)CN(c2ccccc2)S(=O)(=O)c2ccc(OC)cc2)c1 | i | -4.4* | -7 | i | i | i | 0.01 | 0.0063 | ? | 0.0041 | 0.019* | 0.011
Cc1ccc(-c2cc(Cc3ccccn3)c(=O)[nH]n2)cc1 | i | -1.8 | -3 | i | i | i | 0.012 | 0.0086* | 0.032 | 0.0071 | 0.021 | 0.011
O=C1N=C(N2CCCCC2)SC1=C1CCCCC1 | i | 0.084 | -6 | i | i | i | / | / | / | / | / | /
COc1ccc(-c2cc(C(F)(F)F)c3c(=O)n(-c4ccccc4)[nH]c3n2)cc1 | i | -5.2* | -16 | i | i | i | 0.0072 | 0.0075 | 0.03 | 0.0069 | 0.018* | 0.011
Cc1ccsc1/C=N\NC(=O)c1ccc2c(c1)OCO2 | i | 5.9* | -13 | i | i | i | 0.0066 | 0.0063* | 0.027 | 0.011* | 0.02 | ?
O=C(O)c1ccc(CSc2ncnc3c2cnn3Cc2ccccc2)cc1 | i | 2.3 | -11 | i | i | i | / | / | / | / | / | /
